Tests used:
[1] = species on record: Rattus norvegicus; test: Anti-psychotic activity from the ability to block discrete trial conditioned avoidance response (CAR) of rats.; format: functional
Outline: (§1)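 Discrete-trial conditioned avoidance in male CD rats kept at about 400–450 g body weight. Dosing was ip or po, 30 min before testing, with at least five rats per dose (20 or 40 mg/kg, or a dose range). Computer recorded intertrial, avoidance and escape responses and no-response trials. Avoidance-block trials were taken as % of total trials, with control avoidance set at 100%. AB50 came from a least-squares dose-effect regression line.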

[2] = molecular target: D(2) dopamine receptor (Rattus norvegicus) (UniProt P61169); test: Inhibition of [3H]spiperone binding to Dopamine receptor D2 of rat limbic structures; format: tissue-based; set-up: concentration or dose not given beside the values; conditions: Limbic system, concentration not given here
[3] = molecular target: T1, 5-hydroxytryptamine receptor 1A (Rattus norvegicus) (UniProt P19327); test: In vitro ability to inhibit [3H]8-OH-DPAT binding to 5-hydroxytryptamine 1A receptor of rat hippocampus at 1 uM; format: tissue-based
T1 sequence (whole entry): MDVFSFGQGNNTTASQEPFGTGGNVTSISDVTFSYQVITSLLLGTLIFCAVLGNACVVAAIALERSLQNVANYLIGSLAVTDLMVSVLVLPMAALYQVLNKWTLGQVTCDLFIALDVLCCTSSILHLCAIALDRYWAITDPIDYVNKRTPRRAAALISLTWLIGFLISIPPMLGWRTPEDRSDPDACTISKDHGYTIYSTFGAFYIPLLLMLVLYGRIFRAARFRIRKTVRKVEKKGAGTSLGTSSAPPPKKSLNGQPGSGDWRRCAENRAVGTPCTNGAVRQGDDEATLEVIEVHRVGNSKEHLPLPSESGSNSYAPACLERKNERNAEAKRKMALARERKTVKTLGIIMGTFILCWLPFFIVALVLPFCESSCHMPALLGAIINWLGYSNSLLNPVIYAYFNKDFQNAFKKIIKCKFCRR

[4] = molecular target: T2, 5-hydroxytryptamine receptor 1A (Rattus norvegicus, UniProt P19327); test: In vitro ability to inhibit [3H]8-OH-DPAT binding to 5-hydroxytryptamine 1A receptor of rat hippocampus and the value ranges from 12 to 17.; format: tissue-based
T2 sequence (P19327 whole entry): T1 sequence (whole entry)

[5] = system: Rattus norvegicus; test: In vivo ability (10.0 mg/kg) was to antagonize serotonin syndrome in rat; format: functional
Outline: (§2)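 Rat in vivo test adapted from published serotonin syndrome methods. Agents given ip; 5-MeO-DMT at 3.0 mg/kg ip was used to elicit the syndrome. Behaviour rated and reported as mean total score (±SEM).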

[6] = system: Rattus norvegicus; test: In vivo ability (10.0 mg/kg) was to elicit serotonin syndrome in rat; format: functional; outline: as §2
[7] = molecular target: T3, GABA-A receptor; anion channel (Rattus norvegicus) (UniProt O09028+P15431+P18506+P18508+P19969+P20236+P23574+P23576+P28471+P28473+P30191+P62813+P63079+P63138+Q91ZM7+Q9ES14); test: (§3) Percent inhibition of GABA-A benzodiazepine receptor at 1 uM; format: protein-complex assay
Outline: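 Incubated with 1.5×10^-9 M [³H]diazepam for 30 min at 4 °C, then filtered on GF/C and counted by scintillation. Nonspecific binding defined with 3×10^-6 M unlabelled diazepam.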

[8] = molecular target: T4, Adrenergic receptor alpha-1 (Rattus norvegicus) (UniProt P15823+P23944+P43140); test: Percent inhibition of Alpha-1 adrenergic receptor by 1 uM of compound; format: protein assay
[9] = molecular target: Adrenergic receptor beta (Rattus norvegicus) (UniProt P18090+P10608+P26255); test: Percent inhibition of Beta adrenergic receptor by 1 uM of compound; format: protein assay
[10] = species on record: Rattus norvegicus; test: Antipsychotic activity was evaluated from the ability to block discrete trial conditioned avoidance response (CAR) of rats; format: functional
Outline: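 Male CD rats (about 400–450 g) trained in discrete-trial avoidance. Compound given ip or po 30 min before testing, at 20 or 40 mg/kg or over a dose range, with at least five rats per dose. Intertrial, avoidance, escape and no-response trials were recorded. Avoidance block is the percentage of trials without avoidance. AB50 comes from a least-squares dose–effect regression line.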

[11] = system: Rattus norvegicus; test: Compound was tested for antagonism of apomorphine-induced stereotyped behavior, after intraperitoneal dosing.; format: functional; conditions: ip
Outline: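 High-dose apomorphine-induced stereotyped behavior procedure. Test agents were given ip at doses up to 60 mg/kg.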

[12] = molecular target: D(2) dopamine receptor (Rattus norvegicus) (UniProt P61169); test: Inhibition of [3H]-spiperone binding to dopamine receptor D2 of rat limbic structures at 1 uM.; conditions: Limbic system
[13] = system: Rattus norvegicus; test: Compound was tested for antagonism of apomorphine-induced climbing behavior, after intraperitoneal dosing.; format: functional; conditions: ip
[14] = molecular target: T1, 5-hydroxytryptamine receptor 1A (Rattus norvegicus); test: In vitro ability to inhibit [3H]-8-OH-DPAT binding to 5-hydroxytryptamine 1A receptor of rat hippocampus.; format: tissue-based; conditions: concentration not given here
[15] = molecular target: T1, 5-hydroxytryptamine receptor 1A (Rattus norvegicus); test: In vitro ability to inhibit [3H]-8-OH-DPAT binding to 5-hydroxytryptamine 1A receptor of rat hippocampus at 1 uM; format: tissue-based
[16] = molecular target: T2, 5-hydroxytryptamine receptor 1A; test: In vitro ability to inhibit [3H]-8-OH-DPAT binding to 5-hydroxytryptamine 1A receptor of rat hippocampus. and the value ranges from 16 - 27; format: tissue-based
[17] = molecular target: D(2) dopamine receptor (Rattus norvegicus) (UniProt P61169); test: In vitro ability to inhibit [3H]spiperone binding to Dopamine receptor D2 of rat limbic structures at 10 uM; format: tissue-based; conditions: Limbic system
[18] = molecular target: D(2) dopamine receptor (Rattus norvegicus) (UniProt P61169); test: Compound was tested in vitro at for the ability to inhibit [3H]spiperone binding to Dopamine receptor D2 of rat limbic structures at 3 uM; format: tissue-based; conditions: Limbic system
[19] = molecular target: T2, 5-hydroxytryptamine receptor 1A; test: The inhibition activity of 5-HT1A at 1 uM
[20] = system: Rattus norvegicus; test: Compound was tested for antagonism of apomorphine-induced climbing behavior, after intraperitoneal dosing and the value ranges from 0.97 - 11.7; format: functional; conditions: ip
[21] = molecular target: T2, 5-hydroxytryptamine receptor 1A; test: In vitro ability to inhibit [3H]8-OH-DPAT binding to 5-HT1A receptor of rat hippocampus and the value ranges from 9 - 12; format: tissue-based
[22] = molecular target: D(2) dopamine receptor (Rattus norvegicus, UniProt P61169); test: In vitro ability to inhibit [3H]spiperone binding to Dopamine receptor D2 of rat limbic structures and the value ranges from 116 - 159.; format: tissue-based, Limbic system
[23] = system: Rattus norvegicus; test: Mean total score of in vivo ability (8.0 mg/kg) was to elicit serotonin syndrome; format: functional
[24] = system: Rattus norvegicus; test: Mean total score of In vivo ability (10.0 mg/kg) was to antagonize serotonin syndrome; format: functional
[25] = Partition coefficient (logP); format: physicochemical; conditions: octanol/water
[26] = species on record: Rattus norvegicus; test: Anti psychotic activity was evaluated from the ability to block discrete trial conditioned avoidance response (CAR) of rats and the value ranges from 26 - 143; format: functional; outline: as §1
[27] = molecular target: T4, Adrenergic receptor alpha-1 (Rattus norvegicus); test: The percent inhibition of Alpha-1 adrenergic receptor at 1 uM; format: protein assay
[28] = molecular target: T3, GABA-A receptor; anion channel (Rattus norvegicus); test: as §3; format: protein-complex assay; remark: listed apart in the source
Outline: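 Male Sprague-Dawley rat brain (cerebellum and pons-medulla removed) was homogenized in 0.32 M sucrose to give a 30000g pellet, resuspended in Tris-HCl pH 7.5. Membranes were incubated with 1.5×10^-9 M [³H]diazepam (2.0 mL final) for 30 min at 4 °C, GF/C filtered, washed ice-cold and scintillation counted. Nonspecific binding was taken with 3×10^-6 M cold diazepam. Drug was tested at 1 μM.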

Sequence of D(2) dopamine receptor (Rattus norvegicus) (P61169 whole entry): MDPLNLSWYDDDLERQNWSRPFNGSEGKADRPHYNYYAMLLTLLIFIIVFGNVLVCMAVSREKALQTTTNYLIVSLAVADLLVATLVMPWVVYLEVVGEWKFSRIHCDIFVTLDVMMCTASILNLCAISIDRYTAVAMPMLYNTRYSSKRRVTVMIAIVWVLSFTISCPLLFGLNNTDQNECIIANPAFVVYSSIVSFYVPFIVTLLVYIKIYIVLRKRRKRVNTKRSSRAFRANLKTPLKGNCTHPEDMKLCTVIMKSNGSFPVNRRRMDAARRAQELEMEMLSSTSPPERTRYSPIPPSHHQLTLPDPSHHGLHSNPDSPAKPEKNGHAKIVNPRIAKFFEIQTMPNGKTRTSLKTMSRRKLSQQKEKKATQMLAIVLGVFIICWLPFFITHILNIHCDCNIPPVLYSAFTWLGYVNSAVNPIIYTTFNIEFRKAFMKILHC
Sequence of D(2) dopamine receptor (P61169 whole entry): as above

| Structure (SMILES) | AB50 [1] [mg/kg] | inhibition [2] [%] | further results |
| --- | --- | --- | --- |
| Cl.O=C1C2C3C=CC(CC3)C2S(=O)(=O)N1CCCCc1ccncc1 (stereo not given) | >40 | 0 | inhibition [3]: 35% |
| Cl.Cl.O=C1C2C3C=CC(C4CC34)C2S(=O)(=O)N1CCCCN1CCN(c2ncccn2)CC1 (stereo not given) | 40 |  |  |
| Cl.Cl.O=C1C2C3C=CC(CC3)C2S(=O)(=O)N1CCCCN1CCN(c2ncccn2)CC1 (stereo not given) | 40 |  |  |
| Cl.Cl.O=C1C2C3C=CC(C3)C2S(=O)(=O)N1CCCCN1CCN(c2cccc(C(F)(F)F)c2)CC1 (stereo not given) | 51 |  | Ki [4]: 15 nM |
| Cl.O=C1c2ccccc2S(=O)(=O)N1CCCCN1CCN(c2cncc(Cl)n2)CC1 | 40 | 6 |  |
| Cl.Cl.Cl.O=C1C2C3C=CC(C3)C2S(=O)(=O)N1CCCCN1CCN(c2cncc(Cl)n2)CC1 (stereo not given) | 40 | 1 |  |
| O=C1CC2(CCCC2)CC(=O)N1CCCCN1CCN(c2ncccn2)CC1 [BUSPIRONE] |  |  | Mean [5]: 6.1; Mean [6]: 2.9; inhibition [7]: 0%; inhibition [8]: 33%; inhibition [9]: 0%; AB50 [10]: 32 mg/kg |
| Cl.O=C1C2C3C=CC(C3)C2S(=O)(=O)N1CCCCc1ccncc1 (stereo not given) | 40 | 1 |  |
| Cl.Cl.O=C1C2C3CCC(O3)C2S(=O)(=O)N1CCCCN1CCN(c2ncccn2)CC1 (stereo not given) | >40 |  | ED50 [11]: 34 mg/kg; inhibition [12]: 0%; ED50 [13]: 16 mg/kg |
| Cl.O=C1c2ccccc2S(=O)(=O)N1CCCCN1CCn2cccc2C1 | >40 | 0 |  |
| Cl.Cl.O=c1c2ccccc2[s+]([O-])n1CCCCN1CCN(c2ncccn2)CC1 (stereo not given) | 40 |  | inhibition [12]: 3%; inhibition [3]: 43% |
| CC1=C(C)CC2C(C1)C(=O)N(CCCCc1ccncc1)S2(=O)=O.Cl (stereo not given) | >40 |  | inhibition [12]: 56%; inhibition [3]: 8% |
| Cl.O=C1c2ccccc2S(=O)(=O)N1CCCCN1CCN(c2nccnc2Cl)CC1 | 40 |  |  |
| Cl.Cl.Cl.O=C1c2cscc2S(=O)(=O)N1CCCCN1CCN(c2ccc(Cl)nn2)CC1 | >40 |  |  |
| Cl.Cn1nnnc1N1CCN(CCCCN2C(=O)c3ccccc3S2(=O)=O)CC1 | 40 |  | inhibition [12]: 14%; inhibition [14]: 52% |
| Cl.Cl.O=C1N(CCCCN2CCN(c3ncccn3)CC2)S(=O)(=O)NC12CCCCC2 | 40 |  |  |

| Structure (SMILES) | AB50 [1] [mg/kg] | inhibition [2] [%] | further results |
| --- | --- | --- | --- |
| Cl.O=C1c2cscc2S(=O)(=O)N1CCCCN1CCN(c2cncc(Cl)n2)CC1 | >40 |  |  |
| CC1CC(=O)N(CCCCN2CCN(c3ncccn3)CC2)S(=O)(=O)N1.Cl (stereo not given) | 40 |  |  |
| Cl.O=c1c2ccccc2[s+]([O-])n1CCCCN1CCN(c2cncc(Cl)n2)CC1 (stereo not given) | 40 | 0 | inhibition [15]: 44% |
| Cl.O=C1C2C3CCC(C4CC43)C2S(=O)(=O)N1CCCCN1CCN(c2ncccn2)CC1 (stereo not given) | 40 | 70 | Ki [16]: 21 nM |
| Cl.O=C1[C@H]2C3CCC(O3)[C@H]2S(=O)(=O)N1CCCCc1ccncc1 (stereo not given in full) | 40 |  | inhibition [12]: 3%; inhibition [3]: 0% |
| Cl.O=C1[C@@H]2C3CCC(O3)[C@@H]2S(=O)(=O)N1CCCCN1CCN(c2cncc(Cl)n2)CC1 (stereo not given in full) | 40 | 10 | inhibition [15]: 54% |
| Cl.Cl.O=C1c2cscc2S(=O)(=O)N1CCCCN1CCN(c2ncccn2)CC1 | >20 |  |  |
| Cl.O=C1C2C3CCC(CC3)C2S(=O)(=O)N1CCCCC1CCN(c2cncc(Cl)n2)CC1 (stereo not given) | >40 | 0 | inhibition [15]: 7% |
| CC1=C(C)CC2C(C1)C(=O)N(CCCCN1CCN(c3ncccn3)CC1)S2(=O)=O.Cl.Cl (stereo not given) | 40 | 21 |  |
| CC1CC(=O)N(CCCCN2CCN(c3cncc(Cl)n3)CC2)S(=O)(=O)N1.Cl.Cl.Cl (stereo not given) | 32 | 4 | inhibition [15]: 61% |
| CC1=C(C)CC2C(C1)C(=O)N(CCCCN1CCN(c3cncc(Cl)n3)CC1)S2(=O)=O.Cl.Cl.Cl (stereo not given) | 40 |  | inhibition [17]: 66% |
| Cl.O=C1C2C3C=CC(CC3)C2S(=O)(=O)N1CCCCN1CCN(c2cncc(Cl)n2)CC1 (stereo not given) | 40 |  | inhibition [18]: 57% |
| Cl.Cl.O=C1c2ccccc2S(=O)(=O)N1CCCCN1CC2CN(Cc3ccccc3)CC2C1 (stereo not given) | >40 | 8 |  |
| Cl.Cl.Cl.O=C1C2C3C=CC(C3)C2S(=O)(=O)N1CCCCN1CCN(c2ccc(Cl)nn2)CC1 (stereo not given) | >40 | 3 |  |
| Cl.O=C1c2cscc2S(=O)(=O)N1CCCCN1CCN(c2nccnc2Cl)CC1 | >40 |  |  |
| Cl.Cl.O=C1C2C3C=CC(C4C=CC43)C2S(=O)(=O)N1CCCCN1CCN(c2ncccn2)CC1 (stereo not given) |  |  | Ki [19]: 10 nM; ED50 [11]: 32.2 mg/kg; ED50 [20]: 3.38 mg/kg; Ki [21]: 10 nM; Ki [22]: 136 nM; Mean [23]: 3.9; Mean [24]: 5.1; logP [25]: 1.92; AB50 [26]: 39 mg/kg; inhibition [27]: 54%; inhibition [28]: 0% |

Source: ChEMBL document CHEMBL1124456, “Synthesis and structure-activity relationship of substituted tetrahydro- and hexahydro-1,2-benzisothiazol-3-one 1,1-dioxides and thiadiazinones: potential anxiolytic agents” (J Med Chem, 1989)
